Results published in ChEMBL document CHEMBL1133174, “Disubstituted indazoles as potent antagonists of the integrin alpha(v)beta(3)” (J Med Chem, 2000).

The compounds below were run against T1, Integrin alpha-V/beta-3 (Homo sapiens, UniProt P05106+P06756) (assay: Inhibition of adhesion of integrin beta-3-transfected HEK293 cells to fibrinogen).
T1 sequence (P05106 27-788 limits assumed): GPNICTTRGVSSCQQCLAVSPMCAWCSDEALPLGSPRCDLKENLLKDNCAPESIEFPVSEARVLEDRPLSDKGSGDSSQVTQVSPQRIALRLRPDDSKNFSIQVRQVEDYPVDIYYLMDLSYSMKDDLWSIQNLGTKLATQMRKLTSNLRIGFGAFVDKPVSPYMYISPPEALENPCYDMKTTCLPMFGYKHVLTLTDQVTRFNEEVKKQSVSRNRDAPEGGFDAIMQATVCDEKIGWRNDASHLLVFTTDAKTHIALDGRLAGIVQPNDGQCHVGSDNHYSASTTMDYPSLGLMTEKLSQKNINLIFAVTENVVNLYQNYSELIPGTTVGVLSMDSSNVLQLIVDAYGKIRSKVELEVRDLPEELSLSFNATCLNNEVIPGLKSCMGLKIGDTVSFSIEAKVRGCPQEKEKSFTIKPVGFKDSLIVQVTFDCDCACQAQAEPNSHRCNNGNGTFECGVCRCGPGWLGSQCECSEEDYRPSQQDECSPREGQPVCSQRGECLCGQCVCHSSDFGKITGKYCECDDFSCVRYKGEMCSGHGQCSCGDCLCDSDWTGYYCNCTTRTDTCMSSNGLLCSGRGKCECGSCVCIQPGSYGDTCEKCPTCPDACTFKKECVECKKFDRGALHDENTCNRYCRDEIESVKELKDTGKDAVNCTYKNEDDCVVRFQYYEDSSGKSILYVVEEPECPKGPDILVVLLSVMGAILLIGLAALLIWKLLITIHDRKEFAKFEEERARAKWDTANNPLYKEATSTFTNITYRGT
T1 sequence (P06756 31-889 limits assumed): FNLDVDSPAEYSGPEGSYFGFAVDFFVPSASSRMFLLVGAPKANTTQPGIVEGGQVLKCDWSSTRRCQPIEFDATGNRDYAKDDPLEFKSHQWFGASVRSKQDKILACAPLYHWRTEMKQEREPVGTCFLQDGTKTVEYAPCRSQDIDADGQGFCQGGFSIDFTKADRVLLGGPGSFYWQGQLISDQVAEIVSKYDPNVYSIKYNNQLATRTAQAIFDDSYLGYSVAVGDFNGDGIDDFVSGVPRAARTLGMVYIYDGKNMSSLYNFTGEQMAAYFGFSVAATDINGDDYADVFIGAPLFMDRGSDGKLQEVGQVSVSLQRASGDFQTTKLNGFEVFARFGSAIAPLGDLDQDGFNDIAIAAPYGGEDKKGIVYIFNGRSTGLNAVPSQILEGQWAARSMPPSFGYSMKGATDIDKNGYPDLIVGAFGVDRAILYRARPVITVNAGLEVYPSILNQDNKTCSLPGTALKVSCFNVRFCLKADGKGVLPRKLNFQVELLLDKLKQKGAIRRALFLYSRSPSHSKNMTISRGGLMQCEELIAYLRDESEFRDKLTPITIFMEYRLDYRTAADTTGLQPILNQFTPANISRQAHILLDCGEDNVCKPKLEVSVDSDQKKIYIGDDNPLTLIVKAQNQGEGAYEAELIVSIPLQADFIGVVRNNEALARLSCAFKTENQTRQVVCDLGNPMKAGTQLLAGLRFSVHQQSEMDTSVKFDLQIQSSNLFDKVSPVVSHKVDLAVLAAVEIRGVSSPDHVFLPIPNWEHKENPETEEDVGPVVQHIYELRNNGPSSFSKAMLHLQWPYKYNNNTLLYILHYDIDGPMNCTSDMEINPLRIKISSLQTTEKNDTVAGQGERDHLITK
T1 sequence (P06756 891-1048 limits assumed): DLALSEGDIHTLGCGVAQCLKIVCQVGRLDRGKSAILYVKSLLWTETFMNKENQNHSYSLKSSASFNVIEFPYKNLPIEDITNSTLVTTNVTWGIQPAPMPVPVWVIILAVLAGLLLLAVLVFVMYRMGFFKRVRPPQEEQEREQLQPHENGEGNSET
Type: functional, cell-based
Summary of the method: (§1)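 Fibrinogen-coated plates were blocked with BSA in PBS. HEK293 cells expressing human β3 subunit were preincubated 15 min at 37 °C with or without compound, then allowed to adhere for 60 min. Nonadherent cells were washed off with PBS, adherent cells lysed, and β-galactosidase activity read. IC50 was derived from standard curves and reported ± SEM.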
Cc1cc(C)c(S(=O)(=O)N[C@@H](CNC(=O)c2ccc3c(cnn3CCCNC3=NCCCN3)c2)C(=O)O)c(C)c1 was tested, and the IC50 was 28 nM.
Work on Cc1cc(C)c(S(=O)(=O)N[C@@H](CNC(=O)c2ccc3c(cnn3CCCNC3=NCCN3)c2)C(=O)O)c(C)c1 yielded an IC50 of 70 nM.

These compounds were tested against T1, Integrin alpha-V/beta-3 (assay: Inhibitory activity against beta-3-transfected 293 cells using alpha-V beta-3 antagonism assay).
Type: functional, cell-based, HEK293
Summary of the method: as §1
In the case of Cc1cc(C)c(S(=O)(=O)N[C@@H](CC(=O)Nc2ccc3c(cnn3CCCNc3ccccn3)c2)C(=O)O)c(C)c1, the IC50 is reported as 840 nM.
CC(C)CCC(=O)N[C@@H](CNC(=O)c1ccc2c(cnn2CCCNc2ccccn2)c1)C(=O)O gave an IC50 greater than 1000 nM.
In the case of O=C(NC[C@H](NS(=O)(=O)c1ccc2ccccc2c1)C(=O)O)c1ccc2c(cnn2CCCNc2ncc[nH]2)c1, the IC50 is reported as 4.7 nM.
O=C(NC[C@H](NS(=O)(=O)c1ccc(Cl)c(Cl)c1)C(=O)O)c1ccc2c(cnn2CCCNc2ncc[nH]2)c1 showed an IC50 of 10 nM.
Compound Cc1cc(C)c(S(=O)(=O)N[C@@H](CNC(=O)c2ccc3c(cnn3CCCNc3cc[nH]n3)c2)C(=O)O)c(C)c1 has an IC50 greater than 1000 nM.
With O=C(O)CCNC(=O)c1ccc2c(cnn2CCCNc2ccccn2)c1 the IC50 was greater than 1000 nM.
Work on Cc1cc(C)c(S(=O)(=O)N[C@@H](CN(C)C(=O)c2ccc3c(cnn3CCCNc3ccccn3)c2)C(=O)O)c(C)c1 yielded an IC50 greater than 1000 nM.
With CC(C)(C)c1ccc(S(=O)(=O)N[C@@H](CNC(=O)c2ccc3c(cnn3CCCNc3ncc[nH]3)c2)C(=O)O)cc1 the IC50 was 120 nM.
For O=C(N[C@@H](CNC(=O)c1ccc2c(cnn2CCCNc2ccccn2)c1)C(=O)O)OCc1ccccc1, the IC50 was 300 nM.
In the case of O=C(N[C@@H](CNC(=O)c1ccc2c(cnn2CCCNc2ncc[nH]2)c1)C(=O)O)OCc1ccccc1, the IC50 is reported as 74 nM.
Work on O=C(NC[C@H](NS(=O)(=O)c1ccccc1)C(=O)O)c1ccc2c(cnn2CCCNc2ccccn2)c1 yielded an IC50 of 120 nM.
CC(=O)Nc1ccc(S(=O)(=O)N[C@@H](CNC(=O)c2ccc3c(cnn3CCCNc3ncc[nH]3)c2)C(=O)O)cc1 was tested, and the IC50 was 150 nM.
Work on O=C(NC[C@H](NS(=O)(=O)c1ccc(Cl)cc1)C(=O)O)c1ccc2c(cnn2CCCNc2ncc[nH]2)c1 yielded an IC50 of 10 nM.
CC(C)CNS(=O)(=O)N[C@@H](CNC(=O)c1ccc2c(cnn2CCCNc2ccccn2)c1)C(=O)O showed an IC50 greater than 1000 nM.
O=C(NC[C@H](NS(=O)(=O)c1cccc2ccccc12)C(=O)O)c1ccc2c(cnn2CCCNc2ncc[nH]2)c1 was tested, and the IC50 was 13 nM.
In the case of O=C(NC[C@H](NS(=O)(=O)NCc1ccccc1)C(=O)O)c1ccc2c(cnn2CCCNc2ccccn2)c1, the IC50 is reported as 600 nM.
For O=C(NCc1ccccc1)N[C@@H](CNC(=O)c1ccc2c(cnn2CCCNc2ccccn2)c1)C(=O)O, the IC50 was greater than 1000 nM.
O=C(Nc1ccccc1)N[C@@H](CNC(=O)c1ccc2c(cnn2CCCNc2ccccn2)c1)C(=O)O gave an IC50 greater than 1000 nM.
COc1ccc(S(=O)(=O)N[C@@H](CNC(=O)c2ccc3c(cnn3CCCNc3ncc[nH]3)c2)C(=O)O)cc1 showed an IC50 of 26 nM.
Compound Cc1cc(C)c(NS(=O)(=O)N[C@@H](CNC(=O)c2ccc3c(cnn3CCCNc3ccccn3)c2)C(=O)O)c(C)c1 has an IC50 of 360 nM.
O=C(O)CCNC(=O)c1ccc2c(cnn2CCCNc2ncc[nH]2)c1 showed an IC50 greater than 1000 nM.
In the case of CCCCS(=O)(=O)N[C@@H](CNC(=O)c1ccc2c(cnn2CCCNc2ccccn2)c1)C(=O)O, the IC50 is reported as 360 nM.
Compound Cc1cc(C)c(S(=O)(=O)NCCNC(=O)c2ccc3c(cnn3CCCNc3ncc[nH]3)c2)c(C)c1 has an IC50 greater than 1000 nM.
Work on O=C(NC[C@H](NS(=O)(=O)c1ccccc1)C(=O)O)c1ccc2c(cnn2CCCNc2ncc[nH]2)c1 yielded an IC50 of 44 nM.
In the case of Cc1cc(C)c(S(=O)(=O)N[C@@H](CNC(=O)c2ccc3c(cnn3CCCNc3ccccn3)c2)C(=O)O)c(C)c1, the IC50 is reported as 48 nM.
Cc1cc(C)c(S(=O)(=O)N[C@H](CNC(=O)c2ccc3c(cnn3CCCNc3ncc[nH]3)c2)C(=O)O)c(C)c1 showed an IC50 of 290 nM.
O=C(NC[C@H](NS(=O)(=O)Cc1ccccc1)C(=O)O)c1ccc2c(cnn2CCCNc2ccccn2)c1 showed an IC50 greater than 1000 nM.
Work on O=C(CCc1ccccc1)N[C@@H](CNC(=O)c1ccc2c(cnn2CCCNc2ccccn2)c1)C(=O)O yielded an IC50 greater than 1000 nM.
Compound O=C(NC[C@H](NS(=O)(=O)c1ccc(-c2ccccc2)cc1)C(=O)O)c1ccc2c(cnn2CCCNc2ncc[nH]2)c1 has an IC50 of 35 nM.
Cc1cc(C)c(S(=O)(=O)N[C@@H](CNC(=O)c2ccc3c(cnn3CCCNc3ncc[nH]3)c2)C(=O)O)c(C)c1 showed an IC50 of 2.3 nM.
Work on O=C(NC[C@H](NS(=O)(=O)c1c(Cl)cccc1Cl)C(=O)O)c1ccc2c(cnn2CCCNc2ncc[nH]2)c1 yielded an IC50 of 8.5 nM.
Compound Cc1cc(-c2ccccc2)cc(C)c1S(=O)(=O)N[C@@H](CNC(=O)c1ccc2c(cnn2CCCNc2ncc[nH]2)c1)C(=O)O has an IC50 of 4.9 nM.
O=C(O)C[C@H](NC(=O)c1ccc2c(cnn2CCCNc2ccccn2)c1)C(=O)NCCc1ccccc1 was tested, and the IC50 was greater than 1000 nM.
For CC(C)COC(=O)N[C@@H](CNC(=O)c1ccc2c(cnn2CCCNc2ccccn2)c1)C(=O)O, the IC50 was 240 nM.
O=C(NC[C@H](NS(=O)(=O)Nc1ccccc1)C(=O)O)c1ccc2c(cnn2CCCNc2ccccn2)c1 was tested, and the IC50 was 170 nM.
Cc1cc(C)c(NC(=O)[C@H](CC(=O)O)NC(=O)c2ccc3c(cnn3CCCNc3ccccn3)c2)c(C)c1 was tested, and the IC50 was greater than 1000 nM.
With O=C(NC[C@H](NS(=O)(=O)c1ccc(C(F)(F)F)cc1)C(=O)O)c1ccc2c(cnn2CCCNc2ncc[nH]2)c1 the IC50 was 52 nM.
With Cc1ccc(S(=O)(=O)N[C@@H](CNC(=O)c2ccc3c(cnn3CCCNc3ncc[nH]3)c2)C(=O)O)cc1 the IC50 was 16 nM.
Cc1cc(C)c(S(=O)(=O)N[C@@H](CNC(=O)c2ccc3c(cnn3CCC(=O)Nc3ncc[nH]3)c2)C(=O)O)c(C)c1 showed an IC50 of 56 nM.
In the case of Cc1cccc(C)c1S(=O)(=O)N[C@@H](CNC(=O)c1ccc2c(cnn2CCCNc2ncc[nH]2)c1)C(=O)O, the IC50 is reported as 10 nM.

Each compound was assayed against Integrin alpha-IIb/beta-3 (Homo sapiens, UniProt P05106+P08514) (assay: Inhibition of aggregation of human gel-purified platelets (GPIIbIIIa GPP)).
Chain of Integrin alpha-IIb/beta-3 (P05106 27-788 limits assumed): as the sequence (P05106 27-788 limits assumed) above
Chain of Integrin alpha-IIb/beta-3 (P08514 32-887 limits assumed): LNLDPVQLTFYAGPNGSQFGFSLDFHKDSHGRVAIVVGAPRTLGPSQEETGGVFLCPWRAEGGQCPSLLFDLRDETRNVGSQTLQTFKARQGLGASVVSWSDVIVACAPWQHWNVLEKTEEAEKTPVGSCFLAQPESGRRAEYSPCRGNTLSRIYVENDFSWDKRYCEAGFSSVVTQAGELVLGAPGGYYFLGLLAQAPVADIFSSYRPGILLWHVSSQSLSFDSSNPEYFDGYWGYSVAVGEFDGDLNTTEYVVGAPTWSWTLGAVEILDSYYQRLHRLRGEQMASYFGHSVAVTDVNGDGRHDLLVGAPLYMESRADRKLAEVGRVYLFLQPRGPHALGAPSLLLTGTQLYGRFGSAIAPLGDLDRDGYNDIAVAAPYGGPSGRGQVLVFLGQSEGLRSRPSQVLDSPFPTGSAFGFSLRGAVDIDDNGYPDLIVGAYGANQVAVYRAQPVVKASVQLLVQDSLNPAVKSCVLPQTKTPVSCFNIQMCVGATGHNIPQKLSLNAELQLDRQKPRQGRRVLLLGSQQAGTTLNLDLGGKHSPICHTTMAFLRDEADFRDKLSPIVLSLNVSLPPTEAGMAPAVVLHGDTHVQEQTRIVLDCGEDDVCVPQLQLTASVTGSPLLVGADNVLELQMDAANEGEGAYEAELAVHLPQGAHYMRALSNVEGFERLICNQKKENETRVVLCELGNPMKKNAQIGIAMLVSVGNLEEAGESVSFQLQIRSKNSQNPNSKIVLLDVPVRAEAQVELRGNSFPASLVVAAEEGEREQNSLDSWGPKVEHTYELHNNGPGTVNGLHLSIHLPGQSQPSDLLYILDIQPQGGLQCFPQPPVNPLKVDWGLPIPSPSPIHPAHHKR
Chain of Integrin alpha-IIb/beta-3 (P08514 891-1039 limits assumed): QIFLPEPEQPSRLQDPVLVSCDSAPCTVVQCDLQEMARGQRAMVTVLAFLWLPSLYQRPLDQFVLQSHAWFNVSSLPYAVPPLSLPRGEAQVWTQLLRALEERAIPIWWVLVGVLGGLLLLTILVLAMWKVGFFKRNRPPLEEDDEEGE
Type: functional
Summary of the method: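 Human platelets from healthy-volunteer platelet-rich plasma were gel-purified on sepharose and used at 2×10^8 platelets/mL with 1 mM CaCl2 and 1 mg/mL fibrinogen. Aggregation was measured with or without compound at several concentrations and IC50 calculated. Values are single determinations.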
For Cc1cc(C)c(S(=O)(=O)N[C@@H](CNC(=O)C2=NOC(CCCC(=O)Nc3ncc[nH]3)C2)C(=O)O)c(C)c1 (some centres undefined), the IC50 was 61000 nM.

What follows are compounds tested against T1, Integrin alpha-V/beta-3 (assay: Inhibitory activity against beta-3-transfected 293 cells using alphaV-beta3 antagonism assay).
Type: functional, cell-based, HEK293
Summary of the method: as §1
Work on Cc1cc(C)c(S(=O)(=O)N[C@@H](CNC(=O)c2cccc3c2cnn3CCCNc2ncc[nH]2)C(=O)O)c(C)c1 yielded an IC50 of 25 nM.
O=C(N[C@@H](CNC(=O)c1ccc2c(cnn2CCNC2=NCCN2)c1)C(=O)O)OCc1ccccc1 gave an IC50 greater than 1000 nM.
Compound O=C(N[C@@H](CNC(=O)c1ccc2nn(CCCNC3=NCCN3)cc2c1)C(=O)O)OCc1ccccc1 has an IC50 greater than 1000 nM.
With O=C(N[C@H](CNC(=O)c1ccc2cnn(CCCNC3=NCCN3)c2c1)C(=O)O)OCc1ccccc1 the IC50 was greater than 1000 nM.
In the case of O=C(N[C@@H](CNC(=O)c1cccc2c1cnn2CCCNC1=NCCN1)C(=O)O)OCc1ccccc1, the IC50 is reported as greater than 1000 nM.
Work on O=C(N[C@@H](CNC(=O)c1ccc2c(cnn2CCCCNC2=NCCN2)c1)C(=O)O)OCc1ccccc1 yielded an IC50 greater than 1000 nM.
Work on O=C(N[C@H](CNC(=O)c1ccc2cn(CCCNC3=NCCN3)nc2c1)C(=O)O)OCc1ccccc1 yielded an IC50 greater than 1000 nM.
Compound O=C(N[C@@H](CNC(=O)c1ccc2c(cnn2CCCNC2=NCCN2)c1)C(=O)O)OCc1ccccc1 has an IC50 of 460 nM.

These compounds were tested against T1, Integrin alpha-V/beta-3 (assay: Inhibition of Vitronectin receptor (alpha V beta 3) binding).
Type: protein-complex assay
Compound Cc1cc(C)c(S(=O)(=O)N[C@@H](CNC(=O)c2cccc3c2cnn3CCCNc2ncc[nH]2)C(=O)O)c(C)c1 has an IC50 of less than 0.1 nM.
O=C(N[C@@H](CNC(=O)c1ccc2c(cnn2CCNC2=NCCN2)c1)C(=O)O)OCc1ccccc1 was tested, and the IC50 was 51 nM.
In the case of O=C(N[C@@H](CNC(=O)c1ccc2nn(CCCNC3=NCCN3)cc2c1)C(=O)O)OCc1ccccc1, the IC50 is reported as 55 nM.
In the case of O=C(N[C@H](CNC(=O)c1ccc2cnn(CCCNC3=NCCN3)c2c1)C(=O)O)OCc1ccccc1, the IC50 is reported as 1500 nM.
O=C(N[C@@H](CNC(=O)c1cccc2c1cnn2CCCNC1=NCCN1)C(=O)O)OCc1ccccc1 gave an IC50 of 7.3 nM.
Compound O=C(N[C@@H](CNC(=O)c1ccc2c(cnn2CCCCNC2=NCCN2)c1)C(=O)O)OCc1ccccc1 has an IC50 of 250 nM.
Work on O=C(N[C@H](CNC(=O)c1ccc2cn(CCCNC3=NCCN3)nc2c1)C(=O)O)OCc1ccccc1 yielded an IC50 of 25 nM.
O=C(N[C@@H](CNC(=O)c1ccc2c(cnn2CCCNC2=NCCN2)c1)C(=O)O)OCc1ccccc1 showed an IC50 of 3.8 nM.
